Data reported in the EternaBench riboswitch data.

Test system: MS2 coat protein
Assay: apparent Kd, MS2 coat protein; higher = weaker binding; RNA-MaP array; FMN 200 µM where present
Procedure, shortened: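 Stalled E. coli RNA polymerase transcribed the designs on Illumina sequencing-chip clusters. SNAP-549-labelled MS2 coat protein was titrated from 0.7 or 1.5 nM, doubling to 3 µM, without and then with constant ligand, in 100 mM Tris-HCl pH 7.5, 80 mM KCl, 4 mM MgCl2, BSA, DTT, yeast tRNA and Tween-20. Per-cluster binding curves were fitted to green signal normalised to red-channel RNA signal and control-cluster median Fmax. The apparent Kd is the median of the filtered fits.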

[1] = designed as: OFF switch for flavin mononucleotide, no ligand
[2] = ligand present: flavin mononucleotide, designed as: OFF switch for flavin mononucleotide
[3] = designed as: ON switch for flavin mononucleotide, no ligand
[4] = ligand present: flavin mononucleotide, designed as: ON switch for flavin mononucleotide

Sequence | apparent Kd [1] [nM] | apparent Kd [2] [nM] | apparent Kd [3] [nM] | apparent Kd [4] [nM]
ACCUUACAUGAGGAUCACCCAUGUCAGGAUAUCUCGGGCGGCCAAGGGCCGGCCGCCCAGAGAAGGGACGAGGA | 14.5 | 13.7 | – | –
ACCUUACAUGAGGAUCACCCAUGUUAGGAUAUCUCGCUUGCGCUGUCACAGCGCAAGCAGAGAAGGGACGCGGG | 35.2 | 40.9 | – | –
ACGAAACAUGAGGAUCACCCAUGUGCUUAAAGUGUAGGAUAUGGGAUAGCCUAGGUAGUCUCAGAAGGGCACCAAU | – | – | 45.1 | 22.5
ACGACGAAAGUCGAACGAUGAUCGAGAAGGACAUGAGGAUCACCCAUGUCCGCUGUAACAGCCAUGUAGGAUAUCGAUCAUCGA | 3.59 | 3.83 | – | –
ACGACGAAAGUCGAACGAUGAUCGAGAAGGACAUGAGGAUCACCCAUGUUCCCUGUAACAGGCAUGUAGGAUAUCGAUCAUCGA | 3.99 | 7.18 | – | –
ACGAUGUCAGGAUAUCGAUCACGGGUCUGAAGACACGUGUUUGAGAAGGGACAUGAGGAUCACCCAUGUGUCUA | 43.6 | 223 | – | –
ACGCAUUGCCUUUGGUAGUGCGUAACAUGAGGAUCACCCAUGUAGGAUAUGGUAGGCUUUGCUUACCAGAAGGACAUUAUAAAC | 29.3 | 48.5 | – | –
ACGCGUUGGGAGAAGGUACUUUAAUUAGGUUACACAUGAGGAUCACCCAUGUAAGGAUAUCCCAUCGUGUAAUAUUAUACAGCA | 8.06 | 7.39 | – | –
ACGGCUGUCAGAGGAUAUGGUUACAUGAGGAUCACCCAUGUCAAGGGUCUAAUUAAGUAUAACUACUAGAAGGCUGAUGGCCGA | 282 | 129 | – | –
ACGUAUCAUGUAGGAUAUGGCCCAGGAACUUGGUCAGAAGGACAUGAGGAUCACCCAUGUAGAGUAUGUUAGGAUGACGUAUGC | 92.9 | 173 | – | –
ACGUUUUAUGCAGGAUAUUGAAAUUUAUUACAACAAGAAGGGCAAUACAUGAGGAUCACCCAUGUCAGCAUGGUAUUAAAGUUC | 18 | 16.1 | – | –
ACUAAGGAGGUAGGAUAUUGUGUGGUGGCCGGGCUCCCACGGCGAGCGGCACAAGAAGGAUCCCAACAUGAGGAUCACCCAUGU | – | – | 48.9 | 26.1
ACUACUUAGUGAGGAUAUACAUAAUUUAUAACUGUAGAAGGCACAAACCUCAAUACAUGAGGAUCACCCAUGUGGUAUAUCUAU | 188 | 380 | – | –
ACUAUACGAGGAUAUACUGACGGGCCUCAGGCAUCCAUCAGACAUGAGGAUCACCCAUGUAGAAGGCGUAUACU | 56.1 | 158 | – | –
ACUAUACGAGGAUAUACUGUCAGUACUCAGACAUAAAUAUGACAUGAGGAUCACCCAUGUAGAAGGCGUUUACU | 29 | 39 | – | –
ACUAUACGAGGAUAUACUGUCAGUACUCAGAGAUUAAUGUGACAUGAGGAUCACCCAUGUAGAAGGCGUUUACU | 31.9 | 35.3 | – | –
ACUGACAUGAGGAUCACCCAUGUCUUGAAUAGGUCAAAUUCACAGGAUAUGCGCUUUGACAGGGCGCAGAAGGGUGAUGCAAUG | – | – | 70.2 | 11.8
ACUGUUAGAGUCUUCCUUAUCACAUGAGGAUCACCCAUGUGGAGAAGGGACUGUAUCGUUAUCAGUUAGGAUAUCCAUGUGUGC | 4.62 | 4.72 | – | –
ACUUACUGAGGAUAUACAUAGAUUUACAUGAGGAUCACCCAUGUUCCUCUAUGUAUAUAUGUAGAAGGCAGAAGGU | 24.6 | 77.8 | – | –
ACUUCCCAGGAGAAGGGACAAGGCGGAGCCCGUACAUGAGGAUCACCCAUGUCAGGAUAUCCAUGCCGGAAGCUAACCCAGUUA | 6.42 | 10.1 | – | –
AGAAAACAUGAGGAUCACCCAUGUGAGGAUAUGCAAAUAUAUACGAAAGAUUAUAAAAGCAGAAGGCACAAAAG | 111 | 130 | – | –
AGAAACUACGAGAAGGACAUAUGAUUCUUCAGAUACAUGAGGAUCACCCAUGUAGGAUAUCGUAGUUUCAGGAUCGUGAGAUCA | 14 | 97.7 | – | –
AGAAACUACGAGAAGGACAUAUGGUACUUCAGAUACAUGAGGAUCACCCAUGUAGGAUAUCGUAGUUUCAGGAUCGUGAGAUCA | 9.58 | 42.6 | – | –
AGAAACUACGAGAAGGACAUGUGGUAAAACGCAAACAUGAGGAUCACCCAUGUAGGAUAUCGUAGUUUCAGGAUCGUGAGAUCA | 589 | 26.9 | – | –
AGAAAGGAAGGAUAUACAAGAAAGCUGGGCAACGUCUCAGAACAUGAGGAUCACCCAUGUAGAAGGUCCAGGAA | 25.2 | 34.3 | – | –
AGAACACAUGAGGAUCACCCAUGUGAGGAUAUCGAUGUCCCAGGGCGGGUGCGGGACUCGAGAAGGCACUUGGA | 41.9 | 88 | – | –
AGAACUGAUAGAGGAUAUGUUUUACAUGAGGAUCACCCAUGUGUACAAGGAUCAAUAUAUUUGUUACAGAAGGCUAUUAGUGAG | 11.8 | 18.7 | – | –
AGAAGUAUGCAGGAUAUGGGAACCUAUUGACAUUCAGAAGGGCAUACAUGAGGAUCACCCAUGUGGCCUCCCAG | 19.3 | 35.1 | – | –

Sequence | apparent Kd [1] [nM] | apparent Kd [2] [nM] | apparent Kd [3] [nM] | apparent Kd [4] [nM]
AGACAUACUCAAGGAUAUCGUCGUACAUGAGGAUCACCCAUGUCGCACUUCUAAAGAGAAGUUGGCGAGAAGGUGAGGUUCGUU | – | – | 18.8 | 7.76
AGACGGAUCCGCGGUCGAUGCUAACUAGAAGGGCAGGUCACAUGAGGAUCACCCAUGUAGUAUAUGUAGGAUAUAGGAAGCGUG | – | – | 95.2 | 20.9
AGAGACUUGGGAGGAUAUGCCUGAUGGACACGGGCAGAAGGCCCAAACAUGAGGAUCACCCAUGUAUCUAAGCCCUGGAAGGGC | – | – | 310 | 20.6
AGAGGUCGCACAGGAUAUCAUACAUGAGGAUCACCCAUGUCAGAAAACAAAUGAGAAGGGUGCGCAUUAAUUGCUUGUGAAGAA | – | – | 15.1 | 5.12
AGAUAACACCAGAAGGACAUGAGGAUCACCCAUGUAGGAUAUGGGCAUCACUCGAGAAAGAAAAGACCAAAUGGACACAUGGUC | – | – | 162 | 12.8
AGAUAACACCAGAAGGACAUGAGGAUCACCCAUGUAGGAUAUGGGCAUCACUCGAGAAAGAUACGACCAAAAGGACACGCGAUC | – | – | 85 | 10.3
AGAUAGUCAGGAUAUACAUGGAUGAUACACGUAUUUCCACUACAUGAGGAUCACCCAUGUAGAAGGGACUAUCA | 27.6 | 15.1 | – | –
AGAUAUGAUGCAGGAUAUCUAUCUUGAAUGAGGAGAGAAGGGCAAGCAGAGAGAUAAGCCUUAUGACAUGAGGAUCACCCAUGU | 10.2 | 8.61 | – | –
AGAUCACAUGAGGAUCACCCAUGUGAGGAUAUAGAUUCAAGAGCUUCGGCUCUAAAGUCUAGAAGGCGCUAUGA | 25.1 | 25.6 | – | –
AGAUCACAUGAGGAUCACCCAUGUGAGGAUAUGAUACUAUGUACUUCGGUACAUAGUAUCAGAAGGCAUAUGAA | 27.7 | 33.4 | – | –
AGAUCCUGAGUCAGGAUAUAGAGGCGAAAGCCUGGCUAGAAGGGACAUGAGGAUCACCCAUGUGGGUUCGUGCC | 20.2 | 66.5 | – | –
AGAUGACAAUGUCAUCUUCGUCGGACAUGAGGAUCACCCAUGUAGGAUAUGCUACUCAAAGAGUAGCAGAAGGACAUGUGUCUU | 19.7 | 41.1 | – | –
AGAUGGCGAGGAUAUACAUGAGGAUCACCCAUGUGAGAGAAAAGAGUGAGGAAGAAAAGUAGAAGGCGCUGUCA | 80.6 | 130 | – | –
AGAUGGUAGAGAGGAUAUCAUGUGCUGACAUGAGGAUCACCCAUGUAGGGACGUCGGUCCAAUUAUGAGAAGGCUCUACCAUCA | – | – | 81.7 | 50.8
AGAUGGUAUAUAGGAUAUCAUGUGCAAACAUGAGGAUCACCCAUGUAGAGACGUCAGUCUAAUAAUGAGAAGGAUAUACCAUCU | – | – | 37.1 | 9.97
AGAUGUGAACAUGAGGAUCACCCAUGUGACUAGGUUUAUUUCAGAAGGCAUUAAUAGAGAUUAUAUGAGGAUAUGAAGUUUUAA | – | – | 11.8 | 7.11
AGAUUUGUACAUGAGGAUCACCCAUGUUAAUAGGUGUUUGUCAGAAGGCAUUAAGAGAGAAUUAAUGAGGAUAUGAAGUUUCAU | – | – | 59.2 | 36.2
AGAUUUUUUACAGGAUAUGUUAGUUUACAGUUGAUUGGUUAUUACAUUAUGACAGAAGGGUAGAACAUGAGGAUCACCCAUGUA | – | – | 374 | 174
AGCAGACGAGGAUAUGAUAAAGAUCACAUGAGGAUCACCCAUGUACGCAGGAUACUGCGAUCAGAAGGCGUCUGCU | 13 | 13.8 | – | –
AGCAUGUAAGGAUAUGCAACACAGCUUUCAAUCGCUGUGCCGCAGAAGGUACAUGAGGAUCACCCAUGUGCUCC | 85.5 | 91.2 | – | –
AGCAUGUGAGGAUAUGCGGACUCCGGUAAAUCUGAAGUCCAGUAGAAGGCACAUGAGGAUCACCCAUGUGAGAU | 43 | 110 | – | –
AGCAUGUUAGGAUAUGCGAAGUCAGGACACACACUGACGAAGCAGAAGGAACAUGAGGAUCACCCAUGUAAGCA | 71.8 | 45.7 | – | –
AGCGAUGCAGGAUAUCCGCGGCUACACAUGAGGAUCACCCAUGUUAGGGUCGUGUUGCCAGGAGAAGGGCAAGGAU | 28.8 | 78.1 | – | –
AGCGUGUGAGGAUAUGCGGACUCCGGUAAAUCUGGAGUCCAGUAGAAGGCACAUGAGGAUCACCCAUGUGAGAU | 35.8 | 124 | – | –
AGCUACGUUUCGUAGCAGUGUCAUCGAGAAGGCCUUAAAACAUGAGGAUCACCCAUGUAUGCAUGGGAGGAUAUCGAUGAUACA | – | – | 31.7 | 6.98
AGCUACGUUUCGUAGCAGUGUCAUCGAGAAGGCUCAGAUACAUGAGGAUCACCCAUGUUAACAUGGGAGGAUAUCGAUGAUACA | – | – | 65.3 | 8.4
AGCUAGUACCGAGGAUAUACAUACAUGAGGAUCACCCAUGUAUACAUGAAUAAAUGAGACUACAUGUAGAAGGCGGUACUAGCA | – | – | 71.1 | 20
